Test results reported in ChEMBL document CHEMBL1128576, “Time-resolved ligand exchange reactions: kinetic models for competitive inhibitors with recombinant human renin” (J Med Chem, 1995).

How the values were obtained:
[1] = Half life period of the compound.; format: ADME
Summary of the method: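 Half-life was calculated as ln2/koff (first-order decay). koff came from paired fluorescent-probe ligand exchange with recombinant human renin: 5.0×10^-8 M renin, 5.0×10^-7 M probe, pH 7.4 HEPES/octyl glucoside buffer, 37 °C, 5-min preincubation. The two curves were fitted simultaneously, with the probe rate constants held fixed.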

Renin (Homo sapiens) [2] = biological target: T1, Renin (Homo sapiens) (UniProt P00797); assay: (§1) Component […] rate constant by the compound against Renin was determined; set-up: unit not given here
T1 sequence (whole entry): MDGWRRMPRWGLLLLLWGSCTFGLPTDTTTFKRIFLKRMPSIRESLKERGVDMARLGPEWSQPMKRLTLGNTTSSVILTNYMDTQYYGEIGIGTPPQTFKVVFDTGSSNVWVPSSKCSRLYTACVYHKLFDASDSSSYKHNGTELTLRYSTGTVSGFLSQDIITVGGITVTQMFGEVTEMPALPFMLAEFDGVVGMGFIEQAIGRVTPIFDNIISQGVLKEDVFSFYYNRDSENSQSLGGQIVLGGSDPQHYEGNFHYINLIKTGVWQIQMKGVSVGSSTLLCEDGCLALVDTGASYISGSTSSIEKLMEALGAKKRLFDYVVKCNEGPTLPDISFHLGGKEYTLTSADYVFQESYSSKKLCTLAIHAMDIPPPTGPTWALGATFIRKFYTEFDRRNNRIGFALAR

Renin (Homo sapiens) [3] = biological target: T1, Renin (Homo sapiens); assay: as §1

half-life [1] [min] | Koff (Renin (Homo sapiens) [2]) | k on (Renin (Homo sapiens) [3]) [M⁻¹ s⁻¹] | SMILES
8.9 | 0.0013 | 2e+06 | CC(C)C[C@H](O)[C@H](O)[C@H](CC1CCCCC1)NC(=O)[C@@H](CC(=O)N(CC(=O)N(C)CCC(=O)N1CCOCC1)[C@@H](C)c1ccccc1)Cc1csc(N)n1
6.6 | 0.00175 | 2.28e+06 | COC1(CN(CC(=O)N(C)CCc2ccccn2)C(=O)C[C@@H](Cc2csc(N)n2)C(=O)N[C@@H](CC2CCCCC2)[C@@H](O)[C@@H](O)CC(C)C)CCCCC1
2.4 | 0.00481 | 2.07e+06 | CC(C)C[C@H](O)[C@H](O)[C@H](CC1CCCCC1)NC(=O)[C@@H](CC(=O)N(CC(=O)N(C)CCN1CCOCC1)[C@@H](C)c1ccccc1)Cc1csc(N)n1

Continued, molecule first:

SMILES | half-life [1] [min] | Koff (Renin (Homo sapiens) [2]) | k on (Renin (Homo sapiens) [3]) [M⁻¹ s⁻¹]
CC(C)C[C@H](O)[C@H](O)[C@H](CC1CCCCC1)NC(=O)[C@@H](CC(=O)N(CC(=O)N(C)CCN(C)C(=O)N1CCOCC1)[C@@H](C)c1ccccc1)Cc1csc(N)n1 | 8.7 | 0.00133 | 5.43e+06
CC(C)C[C@H](O)[C@H](O)[C@H](CC1CCCCC1)NC(=O)[C@@H](CC(=O)N(CC(=O)N(C)CCc1ccccn1)[C@@H](C)c1ccccc1)Cc1csc(N)n1 | 8.6 | 0.00135 | 6.68e+06
CC(C)C[C@H](O)[C@H](O)[C@H](CC1CCCCC1)NC(=O)[C@@H](CC(=O)N(CC(=O)N(C)CCc1ccccn1)CC1CCCCC1)Cc1csc(N)n1 | 41.3 | 0.00028 | 5.93e+06
CC(C)C[C@H](O)[C@H](O)[C@H](CC1CCCCC1)NC(=O)[C@@H](CC(=O)N(CC(=O)N(C)CCc1ccccn1)CC1CCCCCC1)Cc1csc(N)n1 | 49.4 | 0.000234 | 8.63e+06
CC(C)C[C@H](O)[C@H](O)[C@H](CC1CCCCC1)NC(=O)[C@@H](CC(=O)N(CC(=O)N(C)CCc1ccccn1)CC1(C)CCCCC1)Cc1csc(N)n1 | 20.3 | 0.000569 | 1.22e+07
